# Measured values from ChEMBL document CHEMBL1132229, “3,7-Disubstituted-1,2,3,4-tetrahydroisoquinolines display remarkable potency and selectivity as inhibitors of phenylethanolamine N-methyltransferase versus the alpha2-adrenoceptor” (J Med Chem, 1999).
# Tests used:
# [1] = biological target: T1, Phenylethanolamine N-methyltransferase (Bos taurus, UniProt P10938); assay: Inhibition of bovine adrenal Phenylethanolamine N-Methyltransferase
# T1 sequence (P10938 whole entry): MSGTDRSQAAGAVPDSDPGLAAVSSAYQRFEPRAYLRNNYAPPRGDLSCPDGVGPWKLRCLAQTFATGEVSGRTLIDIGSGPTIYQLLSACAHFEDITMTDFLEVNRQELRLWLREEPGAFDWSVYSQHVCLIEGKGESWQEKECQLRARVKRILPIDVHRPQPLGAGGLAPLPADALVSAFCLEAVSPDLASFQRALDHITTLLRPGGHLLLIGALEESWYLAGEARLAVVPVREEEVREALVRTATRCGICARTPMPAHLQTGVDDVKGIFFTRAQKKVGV
# [2] = Relative affinity for PNMT and alpha2 adrenergic receptors
# [3] = biological target: T1, Phenylethanolamine N-methyltransferase; assay: In vitro inhibitory activity against bovine adrenal phenylethanolamine N-methyl transferase
# [4] = biological target: Adrenergic receptor alpha-2 (Rattus norvegicus) (UniProt P22086+P19328+P22909); assay: Stereo selectivity ratio for alpha-2(-)/(+) activities
# [5] = biological target: T2, Phenylethanolamine N-methyltransferase (Bos taurus) (UniProt P10938); assay: Stereo selectivity ratio for PNMT(-)/(+ ) activities
# T2 sequence (whole entry): T1 sequence (P10938 whole entry)
# [6] = biological target: T1, Phenylethanolamine N-methyltransferase; assay: In vitro inhibitory activity against bovine adrenal Phenylethanolamine N-Methyltransferase (for +- stereoisomer)
# [7] = biological target: T3, Adrenergic receptor alpha-2 (Rattus norvegicus, UniProt P22086+P19328+P22909); assay: In vitro binding affinity towards cortical membranes of male Sprague-Dawley rats alpha-2 adrenergic receptor by replacing [3H]clonidine
# T3 sequence (P22086 whole entry): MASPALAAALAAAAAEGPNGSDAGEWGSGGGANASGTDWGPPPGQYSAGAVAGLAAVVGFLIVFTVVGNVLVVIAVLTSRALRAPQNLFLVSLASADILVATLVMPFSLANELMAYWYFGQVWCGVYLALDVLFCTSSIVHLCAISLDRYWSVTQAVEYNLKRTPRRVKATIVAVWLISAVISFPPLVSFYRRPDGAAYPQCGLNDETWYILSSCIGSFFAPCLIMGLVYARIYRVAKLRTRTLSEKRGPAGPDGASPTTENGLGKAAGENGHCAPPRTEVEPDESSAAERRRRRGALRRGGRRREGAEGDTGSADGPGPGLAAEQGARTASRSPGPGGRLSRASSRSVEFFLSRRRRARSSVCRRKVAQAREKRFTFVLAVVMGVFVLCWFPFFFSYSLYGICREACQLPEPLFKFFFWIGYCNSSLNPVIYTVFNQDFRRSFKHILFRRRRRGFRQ
# T3 sequence (P19328 whole entry): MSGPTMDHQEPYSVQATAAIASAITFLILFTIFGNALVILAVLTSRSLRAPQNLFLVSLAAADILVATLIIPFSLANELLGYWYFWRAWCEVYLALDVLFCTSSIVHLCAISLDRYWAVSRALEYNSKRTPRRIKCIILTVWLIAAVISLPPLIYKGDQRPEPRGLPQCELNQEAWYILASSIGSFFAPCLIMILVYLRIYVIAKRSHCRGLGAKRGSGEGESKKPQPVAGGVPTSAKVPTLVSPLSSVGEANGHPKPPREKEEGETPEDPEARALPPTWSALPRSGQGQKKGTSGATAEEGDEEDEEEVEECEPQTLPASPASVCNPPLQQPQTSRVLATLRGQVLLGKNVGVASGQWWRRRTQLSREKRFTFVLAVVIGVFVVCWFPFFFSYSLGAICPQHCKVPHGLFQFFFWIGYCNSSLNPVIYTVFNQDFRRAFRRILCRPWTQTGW
# T3 sequence (P22909 whole entry): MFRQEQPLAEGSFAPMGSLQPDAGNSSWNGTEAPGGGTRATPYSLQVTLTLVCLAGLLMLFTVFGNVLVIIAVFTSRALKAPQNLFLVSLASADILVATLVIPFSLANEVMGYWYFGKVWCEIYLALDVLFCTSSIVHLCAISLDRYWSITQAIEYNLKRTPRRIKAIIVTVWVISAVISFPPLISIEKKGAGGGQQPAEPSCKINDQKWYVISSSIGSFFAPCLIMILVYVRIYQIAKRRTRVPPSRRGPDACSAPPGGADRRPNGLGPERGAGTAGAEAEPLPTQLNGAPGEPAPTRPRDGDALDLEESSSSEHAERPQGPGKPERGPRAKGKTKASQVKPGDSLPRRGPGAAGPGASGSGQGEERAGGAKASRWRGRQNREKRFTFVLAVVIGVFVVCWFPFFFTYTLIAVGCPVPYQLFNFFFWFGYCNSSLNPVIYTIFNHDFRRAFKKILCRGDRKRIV
# Summary of the method: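 Rat cortex (male Sprague-Dawley) homogenised in ice-cold 50 mM Tris/HCl pH 7.7, washed by three 50000g spins. Tissue incubated with 4.0 nM [3H]clonidine (final) and drug at five concentrations over a 16-fold range, 25 °C for 30 min. Bound ligand collected by vacuum filtration on GF/B filters and counted. Nonspecific binding set with 2 μM phentolamine. Quadruplicate. IC50 from log-probit analysis; Ki = IC50/(1+[clonidine]/KD).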
# [8] = biological target: T3, Adrenergic receptor alpha-2; assay: Displacement of [3H]clonidine from Alpha-2 adrenergic receptor of rat cortical membranes; type: cell membranes, Membrane
# Summary of the method: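 Male Sprague-Dawley rat cortex homogenized in ice-cold 50 mM Tris/HCl (pH 7.7 at 25 °C), washed by three 50000g spins, resuspended at 200 volumes. [3H]clonidine 4.0 nM final; 25 °C, 30 min; terminated by vacuum filtration on GF/B filters and scintillation counting. Nonspecific binding with 2 μM phentolamine.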
SMILES,Ki [1] [µM],Selectivity [2],also measured
O=[N+]([O-])c1ccc2c(c1)CNC(CO)C2 (centres undefined),0.29,,
NS(=O)(=O)c1ccc2c(c1)CNC(CO)C2 (centres undefined),0.34,4100,
CS(=O)(=O)c1ccc2c(c1)CNC(CO)C2 (centres undefined),0.64,1000,
O=C(O)C1Cc2ccccc2CN1 (centres undefined),,,Ki [3]: > 2000 µM
OC[C@H]1Cc2ccccc2CN1,0.56,7.9,Ratio [4]: 3.9; Ratio [5]: 27
O=[N+]([O-])c1ccc2c(c1)CN[C@H](CO)C2,0.9,,
OC[C@@H]1Cc2ccccc2CN1,15,1.1,
C[C@@H]1Cc2ccc([N+](=O)[O-])cc2CN1,1.3,41,Ratio [4]: 2.8; Ratio [5]: 5.2
OCC1Cc2ccccc2CN1 (centres undefined),,6,Ki [6]: 1.1 µM
C[C@H]1Cc2ccc([N+](=O)[O-])cc2CN1,0.25,,
CCC1Cc2ccccc2CN1 (centres undefined),,,Ki [7]: 0.66 µM
COC(=O)C1Cc2ccccc2CN1 (centres undefined),,,Ki [8]: 11 µM
NC(=O)C1Cc2ccccc2CN1 (centres undefined),,,Ki [8]: 250 µM
CC1Cc2ccc([N+](=O)[O-])cc2CN1 (centres undefined),0.49,63,Ki [8]: 31 µM
O=[N+]([O-])c1ccc2c(c1)CN[C@@H](CO)C2,0.24,,
COCC1Cc2ccccc2CN1 (centres undefined),9.2,0.3,
